We go through 4 compounds from ChEMBL document CHEMBL1125832, “Synthesis and dopaminergic activity of 3-substituted 1-(aminomethyl)-3,4-dihydro-5,6-dihydroxy-1H-2-benzopyrans: characterization of an auxiliary binding region in the D1 receptor” (J Med Chem, 1991).

Assay [1] has as its system Rattus norvegicus. Description: Rat rotation experiments were conducted to evaluate rational behavior of the rats by administering at a dose of 20 umol/kg oral. The assay is classed as functional. The gist of the method:
(§1)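 Rats with unilateral 6-hydroxydopamine lesions of the nigrostriatal bundle. Compound given subcutaneously or orally at the stated dose. Net contralateral rotations counted over 2 h after dosing and reported as mean ± SEM; negative values indicate ipsilateral turning.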

For assay [2], the system named is Rattus norvegicus. The experiment in a line: Rat rotation experiments were conducted to evaluate rational behavior of the rats by administering at a dose of 4.1 umol/kg subcutaneously. The assay is classed as functional. A digest of the protocol: as §1
Assay [3] concerns Rattus norvegicus. The experiment in a line: Rat rotation experiments were conducted to evaluate rational behavior of the rats by administering at a dose of 40 umol/kg oral. In kind it is functional. The gist of the method: as §1
The test system of assay [4] is Rattus norvegicus. The experiment in a line: Rat rotation experiments were conducted to evaluate rational behavior of the rats by administering at a dose of 20.0 umol/Kg subcutaneously. In kind it is functional. A digest of the protocol: as §1
The test system of assay [5] is Rattus norvegicus. The experiment in a line: (§2) Rat rotation experiments were conducted to evaluate rational behavior of the rats by administering at a dose of […] subcutaneously. The assay is classed as functional.
In assay [6] the target is T1, 5-hydroxytryptamine receptor 1A (Rattus norvegicus, UniProt P19327).
T1 sequence (P19327 whole entry): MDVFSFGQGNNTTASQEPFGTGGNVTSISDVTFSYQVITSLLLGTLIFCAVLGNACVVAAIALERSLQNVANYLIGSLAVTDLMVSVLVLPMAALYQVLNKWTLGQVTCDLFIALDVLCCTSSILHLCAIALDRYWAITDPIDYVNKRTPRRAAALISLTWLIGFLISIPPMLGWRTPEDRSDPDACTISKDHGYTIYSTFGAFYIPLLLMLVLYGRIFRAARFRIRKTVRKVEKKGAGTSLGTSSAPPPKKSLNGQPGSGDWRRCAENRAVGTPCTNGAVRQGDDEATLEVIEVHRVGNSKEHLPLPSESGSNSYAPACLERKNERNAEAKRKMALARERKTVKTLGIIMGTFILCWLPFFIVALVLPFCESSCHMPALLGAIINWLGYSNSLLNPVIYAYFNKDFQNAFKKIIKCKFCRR
The experiment in a line: Binding affinity was evaluated by using [3H]8-OH-DPAT radioligand by using competitive binding assay on 5-hydroxytryptamine 1A receptor. The gist of the method:
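Rat anterior cortex membranes, pelleted and preincubated 30 min at 37 °C in 50 mM Tris-HCl pH 7.7, 4 mM CaCl2, 10 μM pargyline. Label [3H]8-OH-DPAT, 800 pM final; nonspecific binding with 10 μM spiroxatrine. Ki derived from IC50 by Cheng-Prusoff; mean with SEM range.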

Assay [7] deals with Rattus norvegicus. Description: Rat rotation experiments were conducted to evaluate rational behavior of the rats by administering at a dose of […] oral. The assay is classed as functional.
Assay [8] concerns Rattus norvegicus. The description is as §2. In kind it is functional. This is another data set of the same source.

pKi: −log10 of the molar value.

Turning to `NC[C@@H]1OC(c2ccccc2)Cc2c1ccc(O)c2O` (stereo partly drawn), the Activity stood at 326 in the assay on Rattus norvegicus [1], 1554 in the assay on Rattus norvegicus [2] and 1066 with Rattus norvegicus [3].
In turn, `NC[C@H]1O[C@@H](c2ccccc2)Cc2c1ccc(O)c2O` showed an Activity with Rattus norvegicus [4] of -24.
For the compound `CC(C)(C)C1Cc2c(ccc(O)c2O)[C@H](CN)O1` (stereo partly drawn), the Activity in the assay on Rattus norvegicus [5] is 671; with Rattus norvegicus [7], 176. This compound also gave a negative logarithm of the Ki (pKi) in assay [6] of less than 4.70.
In the assay on Rattus norvegicus [8], `C=CCNC[C@@H]1OC(C2CCCCC2)Cc2c1ccc(O)c2O` (stereo partly drawn) had an Activity of 1056.

As usually defined, the pKi is the negative decadic logarithm of the Ki, by convention in mol/L.
